bIAP inh – bovine intestinal alkaline phosphatase inhibitors, primary screen, selectivity assay for TNAP inhibitor project, biochemical, bovine IAP, CDP-star luminescence; purified bovine IAP, 30 min; inhibition, % at 20 µM; 190,000 tested, under 10 active;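 active means over 50% inhibition of intestinal alkaline phosphatase at 20 µM in the single-dose screen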
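test system = bovine IAP enzyme | medium = DEA buffer 100 mM, pH 9.8, with MgCl2 1.0 mM, ZnCl2 0.02 mM | detection = luminescence | dosing = single compound dose of 20 µM, 2% DMSO final | incubation = 30 min reaction at room temperature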
bIAP act – bovine intestinal alkaline phosphatase activators, primary screen, biochemical, bovine IAP, CDP-star luminescence. alkaline phosphatase, intestinal [Bos taurus]. purified bovine IAP, 30 min; active compounds read high; fold of DMSO-control signal, blank-subtracted. activation factor at 20 µM. 0.17% of 200,000 active. AID 1016, 2008;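 active means activation factor of 2 or more at 20 µM, a signal rise over negative controls twice the positive control's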
hIAP inh – human IAP inhibitors, primary screen, biochemical, luminescence, uHTS; Intestinal-type alkaline phosphatase (Homo sapiens), P09923; purified IAP, CDP-Star luminescence, 30 min; inhibition, % at 10 µM; 0.12% of 330,000 active;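 active means inhibition reaching a set limit with compound at 10 µM in the primary screen, cut at about 35% in these data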;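 further: plate controls were DMSO wells with enzyme for no effect and no-enzyme buffer wells for full effect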
Target sequence (P09923 whole entry, looked up): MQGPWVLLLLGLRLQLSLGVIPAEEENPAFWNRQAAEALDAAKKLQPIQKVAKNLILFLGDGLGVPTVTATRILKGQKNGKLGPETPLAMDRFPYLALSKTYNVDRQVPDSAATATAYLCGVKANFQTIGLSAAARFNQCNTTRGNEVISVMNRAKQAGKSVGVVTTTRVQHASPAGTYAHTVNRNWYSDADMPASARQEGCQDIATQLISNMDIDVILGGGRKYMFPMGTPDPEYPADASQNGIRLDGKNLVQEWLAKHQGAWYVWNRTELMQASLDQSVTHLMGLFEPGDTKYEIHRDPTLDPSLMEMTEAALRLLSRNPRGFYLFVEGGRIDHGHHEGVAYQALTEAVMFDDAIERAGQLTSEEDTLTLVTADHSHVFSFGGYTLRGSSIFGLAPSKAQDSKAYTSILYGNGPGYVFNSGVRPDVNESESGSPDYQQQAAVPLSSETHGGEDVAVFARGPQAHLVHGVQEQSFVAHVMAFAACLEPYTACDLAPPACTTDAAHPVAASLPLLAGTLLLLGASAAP
mIAP block – inhibitors of mouse IAP, primary screen, biochemical, luminescence, uHTS. 0.2% of 330,000 active. AID 2806, 2010. purified mouse IAP, CDP-Star luminescence, 30 min. inhibition, % at 10 µM;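 active means inhibition of at least 40% at 10 µM in the primary screen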;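 further: plate controls were DMSO with enzyme for no effect and no enzyme wells for full effect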
mIAP act – activators of mouse IAP, primary screen, biochemical, luminescence, uHTS | muIAP, CDP-Star luminescence, 30 min; active compounds read high; 1 = vehicle-only enzyme signal, 0 = enzyme-free wells | activation factor at 10 µM | 0.24% of 330,000 active;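 active means activation factor of at least 2 at 20 µM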
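System: mouse IAP enzyme. Reagent: CDP-Star chemiluminescent phosphatase substrate. Benchmarks: DMSO wells, no-enzyme wells. Times: 30 min enzyme-substrate-compound incubation at room temperature. Detection: luminescence from enzymatic CDP-Star hydrolysis. Doses: test compounds delivered from DMSO solution.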
hIAP activ – human IAP activators, primary screen, biochemical, luminescence, uHTS; Intestinal-type alkaline phosphatase (Homo sapiens), P09923; purified human IAP, CDP-Star luminescence, 30 min; active compounds read high; 1 = vehicle-only enzyme, 0 = enzyme-free background; activation factor at 10 µM; 0.16% of 330,000 active; AID 2524, 2010;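 active means activation factor of the enzyme at least 2-fold when tested at 20 µM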
* marks the source's active call; other numbers are inactive results; . = no result shown. Hits are enriched below; roughly 0.79% of the tested compounds scored in any of these assays.

SMILES	bIAP inh	bIAP act	hIAP inh	mIAP block	mIAP act	hIAP activ
COC(=O)C1=C(C)NC(=O)NC1c1ccc(N2CCC(c3ccccc3)=N2)cc1 (configuration not stated)	-2.0	1	-20.8	-119.0	2.19*	1.21
COc1ccc(C(=O)/C(=C/c2cccs2)c2nc3ccccc3o2)cc1	-1.8	1	11.9	45.5*	0.545	0.881
COc1ccc(NC(=O)C2CCN(S(=O)(=O)c3ccc(C)cc3)CC2)cc1OC	8.2	0.9	-11.8	-22.9	1.23	1.12
C[C@@H]1CN([C@H](C)CO)C(=O)c2cc(NC(=O)C3CCCCC3)ccc2O[C@@H]1CN(C)Cc1ccc(C(F)(F)F)cc1	.	.	10.5	-7.4	1.07	0.895
CC(NC(=O)c1cc2cc(F)ccc2[nH]1)c1ccccc1 (configuration not stated)	.	.	6.4	-20.8	1.21	0.936
C[C@@H]1O[C@@H](O[C@H]2[C@H](O)[C@@H](O)[C@H](Oc3c(-c4ccc(O)cc4)oc4cc(O)cc(O)c4c3=O)O[C@@H]2CO)[C@H](O)[C@H](O)[C@H]1O	.	.	-3.8	-5.4	1.05	1.04
CCOc1ccc2[nH]c3c(NCCC(C)C)ncnc3c2c1	.	.	-61.2	-121.6	2.22*	1.61
Cc1ccc(-c2cc(C(=O)Nc3cc(C)ccc3C)[nH]n2)c(O)c1	9.1	0.9	-48.6	3.8	0.962	1.49
CCOC(=O)c1ccc(NC(=O)NCc2ccc(OC)cc2)cc1	-5.7	1.1	2.3	-118.9	2.19*	0.977
CCN(CC)c1ccc(C(=O)Nn2cnc3ccccc3c2=O)cc1	.	.	-1.8	-3.7	1.04	1.02
CN(C)/C=C/c1oc2ccc(O)cc2c1[N+](=O)[O-]	17.1	0.8	46.3*	25.5	0.745	0.537
O=C(Nc1ccccc1)Nc1ccc(Cl)c(S(=O)(=O)N2CCOCC2)c1	2.2	1	-5.4	-182.4	2.82*	1.05
COC(=O)N/N=C/c1c(C)nn(-c2cccc(Cl)c2)c1Cl	-200.8	3*	9.8	3.9	0.961	0.902
COc1ccc(C[C@H]2CN3C(=NC[C@@H]3C(C)C)N2CCNC(=O)CCC2CCCCC2)cc1	-14.8	1.1	14.5	-1.6	1.02	0.855
FC(F)(F)c1cccc(NC(=S)NCc2ccc(Cl)cc2)c1	10.3	0.9	-5.7	-170.0	2.7*	1.06
N#CC(C#N)=C1C=C2C=C(N3CCCCC3)CCC2CC1 (configuration not stated)	-51.4	1.5	.	.	.	.
C=CCC[C@@H](Cc1ccc(F)cc1)C(=O)OC[C@@H](Cc1c[nH]c2ccccc12)NC(=O)[C@@H](CC=C)CC(=O)N[C@H](CO)Cc1ccccc1	.	.	-12.1	-1.7	1.02	1.12
COc1ccc(C2CC(c3ccccc3)=NN2c2ccc(C(N)=O)cc2)cc1 (configuration not stated)	.	.	-5.9	-182.8	2.83*	1.06
Cc1ccc(C)n1-c1ccc(C(=O)NN)s1	-110.1	2.1*	-20.7	-12.7	1.13	1.21
COc1ccc(OC)c(N2C(=O)c3cccnc3C2=O)c1	.	.	7.9	2.4	0.976	0.921
COc1ccc(NC(=O)Nc2ccc(Br)c(C)c2)cc1	0.4	1	-19.5	-106.1	2.06*	1.2
Cn1c(=O)c2c(nc(N/N=C/c3cccs3)n2C)n(C)c1=O	.	.	-14.7	-3.6	1.04	1.15
COc1ccc(NC(=O)N(C)C[C@H]2Oc3ccc(NC(=O)NC4CCCCC4)cc3C(=O)N([C@H](C)CO)C[C@@H]2C)cc1	.	.	4.3	-105.4	2.05*	0.957
CC(C)c1ccc(NC(=O)C(c2ccc3c(c2)OCO3)N2CCN(C(=O)c3ccco3)CC2)cc1 (configuration not stated)	-55.6	1.6	-7.7	-107.1	2.07*	1.08
COc1ccc(C(C(=O)NC2CCCC2)N(Cc2cccs2)C(=O)c2ccn[nH]2)cc1OC (configuration not stated)	-130.6	2.3*	-41.3	-29.0	1.29	1.41
SMILES	bIAP inh	bIAP act	hIAP inh	mIAP block	mIAP act	hIAP activ
C#CCOCCOCCOCCNc1nc(N2CCN(C(=O)CCCCCCCCCCNC(=O)Cn3cc(CCCCCN)nn3)CC2)nc(N2CCN(C(=O)CCCCCCCCCCNC(=O)[C@@H](CCC(=O)O)n3cc(CCCCCN)nn3)CC2)n1	.	.	3.3	-42.4	1.42	0.967
Cc1cc(NCCCn2ccnc2)n2nc(-c3ccc(F)cc3)cc2n1	-44.4	1.4	-21.7	-1.8	1.02	1.22
CCOC(=O)c1ccc(N2CCN(c3ccc(F)cc3)CC2)c(NC(=O)Nc2cccc(OC)c2)c1	33.2	0.7	-14.7	-183.6	2.84*	1.15
CC(=O)c1ccc(S(=O)(=O)Nc2ccccc2C(=O)NC2CC2)cc1	.	.	7.8	7.8	0.922	0.922
COc1ccc(NC(=O)Nc2cccc3c2O[C@H](CN(C)S(=O)(=O)c2ccc(OC)cc2)[C@@H](C)CN([C@H](C)CO)C3=O)cc1	.	.	-18.2	-5.7	1.06	1.18
Cc1ccc(C(=O)Sc2cccccc2=O)cc1	.	.	7.2	8.2	0.918	0.928
O=C(N/N=C/c1ccc(O)cc1)c1cc(-c2ccc3c(c2)OCO3)n[nH]1	11.4	0.9	35.5*	13.5	0.865	0.645
CCCCSCCCNC(=O)Nc1ccc(CC)cc1	49.1	0.5	-7.0	-146.3	2.46*	1.07
CCn1cc(/C=N\NC(=O)c2ccc3c(c2)c(C)c(C)n3Cc2ccccc2)c(C)n1	-324.9	4.2*	7.5	-73.2	1.73	0.925
O=C(NCc1ccccc1)NCC12CC3CC(CC(C3)C1)C2	-0.8	1	-21.4	-110.7	2.11*	1.21
CCCN(Cc1nnc(-c2cccs2)o1)C(=O)CN1C(=O)NC2(CCCCC2C)C1=O (configuration not stated)	.	.	-3.4	-8.0	1.08	1.03
O=C(/C=C/c1ccco1)NC(=S)Nc1cccc([N+](=O)[O-])c1	-2.8	1	-6.0	59.5*	0.405	1.06
C[C@H](CO)N1C[C@H](C)[C@@H](CN(C)S(=O)(=O)c2ccc(F)cc2)Oc2ccc(NC(=O)Nc3ccc4c(c3)OCO4)cc2C1=O	.	.	-9.8	-146.8	2.47*	1.1
Cc1cc(C)c(S(=O)(=O)Nc2ccc(O)cc2)cc1C	13.4	0.9	-7.0	1.1	0.989	1.07
COc1cc(CNS(=O)(=O)c2ccc3c(c2)CC(C)N3C(C)=O)cc(OC)c1OC (configuration not stated)	.	.	-12.5	-5.5	1.05	1.12
O=C(CCN=C1NS(=O)(=O)c2ccccc21)OCC(=O)c1ccccc1Cl	.	.	27.8	-1.3	1.01	0.722
